Assay results published in ChEMBL document CHEMBL4706564 (Eur J Med Chem, 2020).

What was measured:
Ebolavirus [1] = test: Antiviral activity against VSV-G pseudotyped EBOV infected in human HeLa cells; type: functional, organism-based; conditions: Orthoebolavirus
Marburgvirus [2] = test: Antiviral activity against VSV-G pseudotyped MARV infected in human HeLa cells; type: functional, organism-based; conditions: Orthomarburgvirus
Marburgvirus [3] = test: Antiviral activity against MARV Popp infected in African green monkey Vero cells assessed as inhibition of viral infection by measuring reduction in virus-induced cytotoxicity incubated for 10 days by neutral red dye based colorimetric analysis; type: functional, organism-based; conditions: vero
in vitro = conditions: human, HEK293T cells
cells [4] = type: cell-based, Ebolavirus, HEK293T; conditions: Orthoebolavirus, Mayinga, HEK-293T
[5] = (§1) Cytotoxicity against human HEK293T cells incubated for 48 hrs by MTT assay; type: cell-based, HEK-293T; conditions: HEK293T cells
In short: (§2)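 HEK293T cells at 10⁵ cells/ml were added to two-fold compound dilutions in 10% DMEM and incubated 48 h at 37 °C, 5% CO2. MTT (5 mg/ml stock in PBS, 1/10 volume) was added for 2 h, and formazan was dissolved in DMSO before reading optical density. Each concentration was run in triplicate. CC50 was the concentration giving 50% cell death, or halving OD versus control.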

Zaire ebolavirus = test: Antiviral activity against Zaire ebolavirus infected in African green monkey Vero cells assessed as inhibition of viral infection by measuring […] incubated for 10 days by neutral red dye based colorimetric analysis; type: functional, organism-based
Influenza A virus = test: Antiviral activity against Influenza A virus (H1N1); type: functional, organism-based
cells [6] = type: cell-based, HEK293T; conditions: Vesicular stomatitis virus, HEK-293T
[7] = (§3) Cytotoxicity against African green monkey Vero cells assessed as reduction in cell survival incubated for 10 days by neutral red dye based colorimetric analysis; conditions: chlorocebus sabaeus, Vero cells; time 10 day
In short: (§4)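 Confluent Vero monolayers received six concentrations from 3-fold serial dilutions in DMEM of DMSO-dissolved compound, plus medium without virus. After 10 days at 37 °C, 5% CO2, cells were stained with neutral red and read at 490 nm. CC50 came from a 4-parameter fit, with at least 3 analyses per compound.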

HEK-293T = test: as §1; type: cell-based; conditions: hek-293t, 48 h; in short: as §2
Vero = test: as §3; conditions: chlorocebus sabaeus, vero, 240 h; time 10 day; in short: as §4
[8] = Acute toxicity in ig dosed ICR mouse; type: organism-based; conditions: in vivo, po
In short: (§5)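 Outbred ICR mice, randomised into groups of 2. Each group got a single oral gavage dose of 1.08, […], 0.27 or 0.14 g/kg, given as a suspension in 10% DMSO in water at 0.1 mL/10 g. Controls received solvent only. Survival was recorded over 7 days.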

[9] = Acute toxicity in ICR mouse assessed as animal death at 0.14 to 1.08 g/kg, ig and measured for 7 days; conditions: in vivo, po, 168 h, dose 0.14-1.08 g/Kg, time 7 day; in short: as §5
Ebolavirus [10] = test: Antiviral activity against eGFP-positive VSV-G pseudotyped EBOV infected in human U2OS cells assessed as reduction in virus entry cells pre-incubed with compound for 1 hr followed by viral infection and measured after 12 to 14 hrs by fluorescence microscopic analysis; type: functional, organism-based; conditions: Orthoebolavirus

## N#Cc1c(NCCN)nc(-c2ccccc2)c2c1CCCC2
Ebolavirus [1]
  IC50: 24.4 µM
Marburgvirus [2]
  IC50: 6.2 µM

## O=[N+]([O-])c1cc(S(=O)(=O)NCCN2CCOCC2)ccc1Sc1nnnn1-c1ccccc1
Ebolavirus [1]
  IC50: 1.9 µM
Marburgvirus [2]
  IC50: 12.9 µM

## CC1(C)[C@H]2CC[C@]1(C)[C@H](OC(=O)CCN1CCOCC1)C2
Marburgvirus [3]
  IC50: Not Active
In vitro
  selectivity ratio: 36
Cells [4]
  IC50: 8.5 µM
[5]
  CC50 at 48 h: 305 µM
Zaire ebolavirus; vero
  IC50: Not Active
Influenza A virus
  IC50: 12.2 µM
Cells [6]
  IC50: 320 µM
[7]
  CC50 at 240 h: 122 µM

## CN1CCN(CCC(=O)O[C@@H]2C[C@@H]3CC[C@@]2(C)C3(C)C)CC1
Marburgvirus [3]
  IC50: Not Active
In vitro
  selectivity ratio: 870
Cells [4]
  IC50: 0.3 µM
[5]
  CC50 at 48 h: 282 µM
Zaire ebolavirus; vero
  IC50: Not Active
Influenza A virus
  IC50: 1.9 µM
Cells [6]
  IC50: 173 µM
[7]
  CC50 at 240 h: 61.4 µM

## CC1(C)[C@H]2CC[C@]1(C)[C@H](OC(=O)CCN1CCCCC1)C2
Marburgvirus [3]; read-out: IC50
  IC50: 3.7 µM
HEK-293T
  CC50: 290 µM
Zaire ebolavirus; vero, read-out: IC50
  IC50: 47.5 µM
Influenza A virus
  IC50: 7.8 µM
Cells [6]
  IC50: 93 µM
[7]
  CC50 at 240 h: 443 µM

## CC1CCN(CCC(=O)O[C@@H]2C[C@@H]3CC[C@@]2(C)C3(C)C)CC1 [listing 1 of 2 here]
Marburgvirus [3]; read-out: IC50
  IC50: 2.2 µM
Cells [4]
  IC50: 0.3 µM
HEK-293T
  CC50: 280 µM
Zaire ebolavirus; Zaire ebolavirus, Vero, 240 h, read-out: IC50
  IC50: 54.3 µM
Influenza A virus
  IC50: 15.3 µM
Vero
  CC50: 69.3 µM

## CC1(C)[C@H]2CC[C@]1(C)[C@H](OC(=O)CCN1CCCCC1)C2.Cl
Marburgvirus [3]; read-out: IC50
  IC50: 18.1 µM
HEK-293T
  CC50: 87 µM
Zaire ebolavirus; vero, read-out: IC50
  IC50: 9.1 µM
[8]
  LD50: > 1000 mg/kg
[9]
  Activity: Non-Toxic
Vero
  CC50: 279 µM

## CCCNC(=O)[C@@H]1O[C@H]1C(=O)N[C@@H](Cc1ccc(C)cc1)C(=O)N[C@H](C(=O)N1CCN(Cc2ccccc2)CC1)c1ccccc1
Ebolavirus [10]
  IC50: 0.07 µM

## CC1CCN(CCC(=O)O[C@@H]2C[C@@H]3CC[C@@]2(C)C3(C)C)CC1 [listing 2 of 2 here]
Marburgvirus [3]; read-out: IC50
  IC50: 5.7 µM
HEK-293T
  CC50: 69.8 µM
Zaire ebolavirus; vero, read-out: IC50
  IC50: 64.7 µM
Vero
  CC50: 144 µM
